Assay results taken from ChEMBL document CHEMBL4354825, “Design and Synthesis of Basic Selective Estrogen Receptor Degraders for Endocrine Therapy Resistant Breast Cancer” (J Med Chem, 2019).
The source made the active and inactive calls. The rule behind the calls is not given here.

Experiments:
Mus musculus = test: In vivo degradation of ERalpha in C57BL/6 mouse at 50 mg/kg, po measured after 7 hrs by Western blot analysis; assay type: functional, organism-based
Outline: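 Female C57BL/6J mice aged 9–12 weeks were dosed at 50 mg/kg p.o. in PEG 400/10% HPCD (1:9 v/v). Regimens were a single dose with sacrifice at 5 h, or 3 daily doses with sacrifice 5 h (n = 5) or 7 h (n = 6) after the last dose. Ovaries and uterus were homogenized, 20 μg protein was run by SDS-PAGE, and the blot was probed for ERα and normalized to β-actin.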

[1] = Antiproliferative activity against human MCF7:WS8 cells assessed as reduction in cell viability incubated for 5 days by Hoechst 33258 dye based assay relative to control; assay type: functional; conditions: MCF7:WS8, 120 h
Outline: (§1)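 Cells were seeded at 5000 per well; MCF7:WS8 had been estrogen-stripped for 2 days first. Compounds were serially diluted in DMSO, with 0.01% DMSO as vehicle. The medium was removed on day 5 (MCF7:WS8) or day 7 (MCF7:5C), and cells were lysed by freezing at −80 °C overnight. DNA was measured by Hoechst 33258 fluorescence. Maximum efficacy was normalized to vehicle (0%) and no cells (100%); at least three biological replicates.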

[2] = Cmax in C57BL/6 mouse at 5 mg/kg, iv measured upto 24 hrs by LC-MS/MS analysis; assay type: ADME, organism-based; parameters: dose 5 mg/kg, route intravenous; conditions: in vivo
Outline: (§2)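 Full PK run by a contract lab. Dosing was 50 mg/kg p.o. in water and 10% SBE-β-CD/PEG-400 (9:1 v/v), and 5 mg/kg i.v. Sampling at 0.25, 0.5, 1, 2, 4, 8 and 24 h (N = 5). Plasma samples were diluted in 50% acetonitrile and quantified by LC-MS/MS against standards serially diluted in 50% acetonitrile. Brain was also sampled after the oral dose.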

cells = conditions: Homo sapiens, MCF7:5C, 168 h, read-out: pIC50 (converted)
T47D [3] = test: Cytotoxicity against human T47D 3D spheroid cells assessed as reduction in tumor cell viability at 10 nM incubated for 14 days by celltiter-glo 3D cell viability assay
[4] = Drug concentration in C57BL/6 mouse brain at 100 mg/kg, po measured after 0.5 hrs by LC/MS-MS analysis; assay type: ADME, organism-based; conditions: read-out: Drug uptake
Outline: (§3)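 PK screen in female C57BL/6 mice (N = 3 per time point). Dosed by gavage at 100 mg/kg in HPβD/PEG-400. Plasma and brain were taken from perfused mice at 30 and 120 min. Quantified by LC-MS/MS in MRM mode, with standard curves in each matrix and a common internal standard. Values are mean and s.d.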

[5] = target: T1, Estrogen receptor (Homo sapiens) (UniProt P03372); test: Inhibition of ERalpha in human MCF7:WS8 cells assessed as increase in degradation of ERalpha incubated for 24 hrs by In-Cell Western assay relative to control; assay type: cell-based
T1 sequence (whole entry): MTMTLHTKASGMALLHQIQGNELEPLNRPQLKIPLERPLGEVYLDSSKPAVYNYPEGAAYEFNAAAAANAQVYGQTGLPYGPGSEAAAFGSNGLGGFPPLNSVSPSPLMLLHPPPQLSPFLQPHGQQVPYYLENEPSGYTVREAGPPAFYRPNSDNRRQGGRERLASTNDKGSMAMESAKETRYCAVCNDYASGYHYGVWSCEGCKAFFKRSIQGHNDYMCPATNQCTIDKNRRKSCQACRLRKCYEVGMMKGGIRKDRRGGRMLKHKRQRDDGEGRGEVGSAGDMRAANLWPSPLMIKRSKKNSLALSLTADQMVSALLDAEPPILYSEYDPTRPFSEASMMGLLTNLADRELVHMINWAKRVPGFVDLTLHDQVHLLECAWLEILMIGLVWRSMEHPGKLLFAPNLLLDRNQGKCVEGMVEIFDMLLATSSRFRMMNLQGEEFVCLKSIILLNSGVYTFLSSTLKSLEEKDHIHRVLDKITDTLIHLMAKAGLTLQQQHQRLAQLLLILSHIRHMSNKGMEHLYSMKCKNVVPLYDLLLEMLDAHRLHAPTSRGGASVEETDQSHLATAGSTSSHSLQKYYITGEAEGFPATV
Outline: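 MCF7:WS8 cells were estrogen-stripped for 2 days and plated at 2.5 × 10^4 per well. After 48 h they were treated for 24 h. ERα was detected by in-cell western (H10 antibody), with signal normalized to CellTag 700.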

[6] = Cmax in C57BL/6 mouse brain at 50 mg/kg, po measured upto 24 hrs by LC-MS/MS analysis; assay type: ADME, organism-based; parameters: dose 50 mg/kg, route oral; conditions: in vivo; outline: as §2
[7] = AUC (0 to infinity) in C57BL/6 mouse brain at 50 mg/kg, po measured upto 24 hrs by LC-MS/MS analysis; assay type: ADME, organism-based; parameters: dose 50 mg/kg, route oral, time infinity; conditions: in vivo; outline: as §2
[8] = MRT (0 to infinity) in CD-1 mouse plasma at 50 mg/kg, po measured upto 24 hrs by LC-MS/MS analysis; conditions: in vivo
MCF7:TAM1 = test: Antitumor activity against human MCF7:TAM1 cells xenografted in athymic nude mouse assessed as tumor regression at 100 mg/kg, po measured after 4 weeks; assay type: functional, organism-based
Outline: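 MCF7:TAM1 cells were implanted into mammary fat pads of ovariectomized 4–6-week-old athymic nude mice carrying subcutaneous E2 silastic capsules (1.0 cm). Dosing was 100 mg/kg/day p.o. in 10% HPCD/PEG-400 (9:1). Tumor area was measured weekly by calipers as (length/2)×(width/2)×π.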

T47D [9] = test: Cytotoxicity against human T47D 3D spheroid cells harboring D538G mutant assessed as reduction in tumor cell viability at 10 nM incubated for 14 days by celltiter-glo 3D cell viability assay
[10] = Tmax in CD-1 mouse plasma at 50 mg/kg, po measured upto 24 hrs by LC-MS/MS analysis; conditions: in vivo
[11] = Antiproliferative activity against human MCF7:WS8 cells assessed as reduction in cell viability incubated for 5 days by Hoechst 33258 dye based assay; assay type: functional; conditions: MCF7:WS8, 120 h; outline: as §1
[12] = Plasma concentration in C57BL/6 mouse at 100 mg/kg, po measured after 2 hrs by LC/MS-MS analysis; assay type: ADME, organism-based; outline: as §3
Estrogen receptor = target: T2, Estrogen receptor (Homo sapiens, UniProt P03372); test: Antagonist activity at ERalpha in human MCF7:WS8 cells incubated for 18 hrs by dual luciferase reporter gene assay relative to control; assay type: cell-based
T2 sequence (P03372 whole entry): T1 sequence (whole entry)
Outline: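 MCF7:WS8 cells were estrogen-deprived for 3 days (phenol red-free RPMI, stripped FBS), then plated and grown 24 h. They were co-transfected for 6 h with a 3×vitellogenin ERE-firefly luciferase plasmid and a pRL-TK Renilla plasmid. Compounds were given in competition with 1 nM E2 for 18 h, then dual luciferase was read.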

[13] = AUClast/D in C57BL/6 mouse plasma at 50 mg/kg, po measured upto 24 hrs by LC-MS/MS analysis; assay type: ADME, organism-based; conditions: in vivo; outline: as §2

## Cc1cc(F)cc(C)c1C(=O)c1sc2cc(O)ccc2c1Oc1ccc(OC2CN(CCCF)C2)cc1
Mus musculus
  Activity: Active
[1]
  Emax: 80%
[2]
  Cmax: 1590 ng/mL
cells
  IC50: 0.347 nM
T47D [3]
  Activity: Active
[4]
  concentration at 0.5 h: 1630 nM
[5]
  Efficacy: 92%
[6]
  Cmax: 635 ng/mL
[7]
  AUC: 3450 ng·h/mL
[8]
  MRT: 6.05 h
MCF7:TAM1
  Activity: Active
T47D [9]
  Activity: Active
[10]
  Tmax: 1 h
[11]
  IC50: 0.55 nM
[12]
  concentration at 2 h: 2150 nM
Estrogen receptor
  IC50: 3.1 nM
[13]
  AUClast/dose: 33.6 ng·h/mL
